Paper PMC8264940 (ACS Omega, 2021)
Structures can show the parent of a compound that is named as a salt.

How the values were obtained:
[1] = test system: ZDF rats; assay: Antidiabetic study, HbA1c in ZDF rats; format: in vivo, rat; conditions: for HbA1c-lowering / antidiabetic effect (in words): repeated oral dosing BID, ZDF rats aged 11 to 13 weeks
Summary of the method: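 Male ZDF rats, 11 weeks old, allocated by HbA1c, fasting blood glucose and body weight. Test compound or metformin suspended in 5% gum Arabic, given orally twice daily and dosed on the latest body weight for 6 weeks. Body weight and food intake monitored. HbA1c measured by analyser, expressed as change from baseline; mean ± SE, n = 16 or 8; compared with vehicle group.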

[2] = test system: SD rats; assay: Acute toxicological study; format: in vivo, rat
[3] = test system: NaCT-expressing CHO cells; assay: TCA cycle activation assay; format: cell-based
Summary of the method: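 Stably transfected CHO-K1 cells express NaCT (pME18S, then pcDNA3.1(+) vectors); control CHO cells carry vector without the NaCT gene. Cells take up [1,5-14C]citric acid. TCA cycle activation is read as the reduction in residual intracellular radioactivity as the citrate is metabolised. Run with and without antimycin A (complex III inhibitor).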

[4] = Plasma pharmacokinetic study in SD rats; conditions: rat, in vivo
Summary of the method: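 Male SD rats, 6–7 weeks old; test compound given as oral suspension by body weight, two animals per compound. Tail-vein blood was collected. Plasma was mixed with 10-fold acetonitrile–methanol (1:1), centrifuged, and the supernatant analysed by LC-ESI-MS/MS (C18 column, ammonium acetate/acetonitrile gradient, negative-ion selected reaction monitoring). Plasma detection limit 0.01 μg/mL.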

[5] = Tissue distribution; format: in vivo, rat; conditions: 2 h after 10 mg/kg p.o., SD rats, mean of 2 animals; detection limit 0.04 μg/g
Summary of the method: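 Male SD rats, 6–7 weeks old, given test compound as oral suspension, two animals per compound; values are means of 2. Liver and brain homogenates and plasma were mixed with 10-fold acetonitrile–methanol (1:1), centrifuged, and supernatants analysed by LC-ESI-MS/MS in negative-ion SRM mode. Detection limits 0.01 μg/mL (plasma) and 0.04 μg/g (liver, brain).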

[6] = test system: HepG2 cells; assay: Oxygen consumption rate; format: cell-based, human; conditions: in the presence of oligomycin, P < 0.01 vs DMSO

N[C@@H](CC(=O)N1CCn2c(nnc2C(F)(F)F)C1)Cc1cc(F)c(F)cc1F [sitagliptin, Sitagliptin phosphate hydrate, reference compound]
Reduction of HbA1c change from the vehicle value ([1]; monotherapy 10 mg/kg/day, 6-week, vehicle 2.97% points): 11.4%

N#Cc1[nH]nnc1-c1cccc(OCc2cc(C(F)(F)F)ccc2C(F)(F)F)c1 [Compound 3a, 5-{3-[2,5-Bis(trifluoromethyl)benzyloxy]phenyl}-3H-[1,2,3]triazole-4-carbonitrile]
Deaths ([2]; 300 mg/kg single dose, after hyperthermia and hyperglycemia): one of three

N#Cc1[nH]nnc1-c1cc(Cl)cc(/C=C/c2cccc(C(F)(F)F)c2)c1 [Compound 3c, (E)-5-(3-Chloro-5-(3-(trifluoromethyl)styryl)phenyl)-3H-1,2,3-triazole-4-carbonitrile]
In vitro activity relative to compound 1 ([3]; EC50 of the TCA activation): one-third | Metabolite finding in PK study [4]: a metabolite implying the possibility of future adverse effects was found | HbA1c-lowering / antidiabetic effect (in words) [1]: significant HbA1c lowering effect

CN(C)C(=N)N=C(N)N [metformin, 1,1-Dimethyl biguanide (metformin) hydrochloride, reference compound]
Effect on HbA1c, monotherapy (in words) ([1]; 100 mg/kg/day alone, 6-week, ZDF rats): no effect

N#Cc1[nH]nnc1-c1csc(-c2ccc(Cl)cc2)n1 [Compound 3d, 5-[2-(4-Chlorophenyl)-thiazol-4-yl]-3H-[1,2,3]triazole-4-carbonitrile]
Brain distribution, concentration [5]: indetectable | HbA1c-lowering / antidiabetic effect (in words) [1]: prominent

N#Cc1[nH]nnc1-c1cccc(-c2cc(F)cc(C(F)(F)F)c2)c1 [Compound 3b, 5-(3′-Fluoro-5′-trifluoromethyl-[1,1-biphenyl]-3-yl)-3H-[1,2,3]triazole-4-carbonitrile]
Doses elevating rectal temperature ([2]; single dose, SD rats, 8 h after dosing): no elevation of rectal temperature was observed | HbA1c-lowering / antidiabetic effect (in words) [1]: remarkable antidiabetic effect

Cc1sc(-c2ccc(C(F)(F)F)cc2)nc1-c1nn(C)nc1C#N [Compound 4, 2-Methyl-5-{5-methyl-2-[4-(trifluoromethyl)phenyl]thiazol-4-yl}-2H-1,2,3-triazole-4-carbonitrile]
Activation of the TCA cycle (in words) [3]: did not occur

O=[N+]([O-])c1ccc(O)c([N+](=O)[O-])c1 [DNP, 2,4-dinitrophenol]
Concentration significantly increasing OCR [6]: 40 µM

N#CC(C#N)=NNc1ccc(OC(F)(F)F)cc1 [FCCP, Carbonyl cyanide p-trifluoromethoxyphenylhydrazone]
Concentration significantly increasing OCR [6]: 0.25 µM
